Data published in ChEMBL document CHEMBL1926661, “The arginine mimicking β-amino acid β³hPhe(3-H₂N-CH₂) as S1 ligand in cyclotheonamide-based β-tryptase inhibitors” (Bioorg Med Chem, 2011).
pKi: −log10 of the molar value.

Experiments:
[1] = Inhibition of trypsin
Homo sapiens = species: Homo sapiens; experiment: Selectivity ratio of Ki for Trypsin to Ki for human beta-tryptase
[2] = Inhibition of human beta-tryptase
[3] = Inhibition of human mast cell tryptase-beta using chromogenic substrate
Prothrombin = Prothrombin (Homo sapiens, UniProt P00734); experiment: Inhibition of thrombin
Coagulation factor X = Coagulation factor X (Homo sapiens, UniProt P00742); experiment: Inhibition of factor 10a
Chain of Coagulation factor X (P00742 41-179 limits assumed): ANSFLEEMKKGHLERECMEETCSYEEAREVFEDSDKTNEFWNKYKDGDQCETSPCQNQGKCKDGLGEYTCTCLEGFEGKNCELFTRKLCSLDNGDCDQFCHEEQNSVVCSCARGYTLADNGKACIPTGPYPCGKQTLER
Chain of Coagulation factor X (P00742 235-488 limits assumed): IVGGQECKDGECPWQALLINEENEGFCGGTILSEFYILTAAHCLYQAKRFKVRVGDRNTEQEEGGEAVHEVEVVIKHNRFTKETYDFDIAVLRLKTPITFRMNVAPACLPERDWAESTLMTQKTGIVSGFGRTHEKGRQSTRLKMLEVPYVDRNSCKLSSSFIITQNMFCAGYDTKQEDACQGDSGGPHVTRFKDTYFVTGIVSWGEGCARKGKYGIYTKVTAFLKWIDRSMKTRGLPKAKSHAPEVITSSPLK

Kallikrein-1 = Kallikrein-1 (Homo sapiens, UniProt P06870); experiment: Inhibition of tissue kallikrein
Chain of Kallikrein-1 (P06870 whole entry): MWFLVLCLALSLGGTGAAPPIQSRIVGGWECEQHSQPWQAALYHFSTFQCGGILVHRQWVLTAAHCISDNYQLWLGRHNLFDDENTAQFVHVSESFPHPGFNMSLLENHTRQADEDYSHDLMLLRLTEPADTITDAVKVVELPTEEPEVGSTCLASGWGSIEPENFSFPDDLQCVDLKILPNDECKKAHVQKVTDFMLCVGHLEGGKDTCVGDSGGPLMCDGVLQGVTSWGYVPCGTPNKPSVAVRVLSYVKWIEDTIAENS

Plasma kallikrein = Plasma kallikrein (Homo sapiens, UniProt P03952); experiment: Inhibition of plasma kallikrein
Chain of Plasma kallikrein (P03952 20-390 limits assumed): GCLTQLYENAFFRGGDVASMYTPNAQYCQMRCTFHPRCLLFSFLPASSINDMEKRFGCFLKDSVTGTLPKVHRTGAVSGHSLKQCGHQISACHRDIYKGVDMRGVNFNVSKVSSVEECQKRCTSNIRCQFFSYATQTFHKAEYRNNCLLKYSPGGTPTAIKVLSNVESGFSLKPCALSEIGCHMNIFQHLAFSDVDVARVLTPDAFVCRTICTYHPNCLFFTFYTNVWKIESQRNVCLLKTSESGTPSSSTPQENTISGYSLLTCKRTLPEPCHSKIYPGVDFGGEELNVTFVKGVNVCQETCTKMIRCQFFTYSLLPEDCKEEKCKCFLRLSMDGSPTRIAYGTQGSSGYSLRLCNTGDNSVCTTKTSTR
Chain of Plasma kallikrein (P03952 391-638 limits assumed): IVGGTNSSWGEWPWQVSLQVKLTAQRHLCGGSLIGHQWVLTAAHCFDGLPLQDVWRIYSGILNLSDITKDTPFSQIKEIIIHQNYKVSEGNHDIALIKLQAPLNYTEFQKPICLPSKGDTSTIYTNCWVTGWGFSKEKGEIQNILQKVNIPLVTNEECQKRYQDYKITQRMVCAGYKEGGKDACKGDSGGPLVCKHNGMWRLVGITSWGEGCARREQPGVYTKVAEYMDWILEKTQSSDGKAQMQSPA

[4] = Metabolic stability in human serum assessed as compound remaining at 200 uM after 48 hrs by RP-HPLC analysis; type: ADME, cell-free; settings: read-out: Stability
Procedure, shortened: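 Compound at 200 μM incubated in undiluted human plasma or human serum at 37 °C for up to 48 h. At time points, samples were acidified with an equal volume of 0.1% TFA and centrifuged at 8000 × g for 10 min. Supernatants were analysed by C18 RP-HPLC using a linear H₂O/MeCN (0.1% TFA) gradient over 200 min to quantify remaining intact inhibitor.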

[5] = Inhibition of beta-tryptase

pKi [1]	Ratio Ki (Homo sapiens)	pKi [2]	pKi (Prothrombin)	pKi (Coagulation factor X)	pKi (Kallikrein-1)	pKi (Plasma kallikrein)	remaining at 48 h, 200 µM [4]	pKi [5]	SMILES	pKi [3]
5.00	1400	8.15							CC[C@H](C)[C@H]1NC(=O)C[C@H](CCCNC(=N)N)NC(=O)[C@@H]2CCCN2C(=O)[C@@H](NC(=O)CCCCCN)CNC(=O)/C=C/[C@H](Cc2ccc(O)cc2)NC1=O	
4.00	170		3.17	3.51	2.74	2.48	95%		CC[C@H](C)[C@H]1NC(=O)C[C@H](Cc2cccc(CN)c2)NC(=O)[C@@H]2CCCN2C(=O)[C@@H](NC(C)=O)CNC(=O)/C=C/[C@H](Cc2ccc(O)cc2)NC1=O	6.22
3.40								4.85	COC(=O)C(Cc1cccc(CN)c1)NC(C)=O (racemic)	
4.30	2000		3.48	3.44	2.89	2.70	81%		CC[C@H](C)[C@H]1NC(=O)C[C@H](Cc2cccc(CN)c2)NC(=O)[C@@H]2CCCN2C(=O)[C@@H](NC(=O)CCCCCN)CNC(=O)/C=C/[C@H](Cc2ccc(O)cc2)NC1=O	7.60
3.64	0.6	3.42							CC[C@H](C)[C@H]1NC(=O)C[C@H](CCCCN)NC(=O)[C@@H]2CCCN2C(=O)[C@@H](NC(C)=O)CNC(=O)/C=C/[C@H](Cc2ccc(O)cc2)NC1=O	
4.52	0.8	4.40							CC[C@H](C)[C@H]1NC(=O)C[C@H](CCCNC(=N)N)NC(=O)[C@@H]2CCCN2C(=O)[C@@H](NC(C)=O)CNC(=O)/C=C/[C@H](Cc2ccc(O)cc2)NC1=O	
